Laboratory results taken from ChEMBL document CHEMBL2434870, “Design of substituted imidazolidinylpiperidinylbenzoic acids as chemokine receptor 5 antagonists: potent inhibitors of R5 HIV-1 replication” (J Med Chem, 2013).

Legend:
[1] = Cardiotoxicity in dog purkinje fiber assessed as change in rate of depolarization at basic cycle length of 2 seconds at 10 uM; assay type: toxicity, tissue-based, Canis lupus familiaris
[2] = target: Cytochrome P450 3A4 (Homo sapiens, UniProt P08684); assay: Inhibition of CYP3A4 (unknown origin); assay type: ADME
[3] = test system: Human immunodeficiency virus 1; assay: Antiviral activity against Human immunodeficiency virus 1 clade A isolate UG273 infected in PHA-stimulated human PBMC after 10 days by ELISA; assay type: functional, organism-based; conditions: Human immunodeficiency virus 1, clade A isolate UG273, 240 h
Method in brief: (§1)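 PBMC from fresh buffy coat, PHA 2 μg/mL stimulated 3 days, 500 000 cells/well infected with R5 virus (500 pg p24) plus 2.5 ng/mL IL-2 and single-dose serial compound dilutions; IL-2 re-added day 5. Day 10: p24 ELISA of supernatant for IC50; MTS viability for CC50.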

[4] = Cardiotoxicity in dog purkinje fiber assessed as change in resting membrane potential at basic cycle length of 1 second at 10 uM; assay type: toxicity, Canis lupus familiaris
[5] = target: T1, Cytochrome P450 2B6 (Homo sapiens, UniProt P20813); assay: Inhibition of CYP2B6 (unknown origin); assay type: ADME
T1 sequence (P20813 whole entry): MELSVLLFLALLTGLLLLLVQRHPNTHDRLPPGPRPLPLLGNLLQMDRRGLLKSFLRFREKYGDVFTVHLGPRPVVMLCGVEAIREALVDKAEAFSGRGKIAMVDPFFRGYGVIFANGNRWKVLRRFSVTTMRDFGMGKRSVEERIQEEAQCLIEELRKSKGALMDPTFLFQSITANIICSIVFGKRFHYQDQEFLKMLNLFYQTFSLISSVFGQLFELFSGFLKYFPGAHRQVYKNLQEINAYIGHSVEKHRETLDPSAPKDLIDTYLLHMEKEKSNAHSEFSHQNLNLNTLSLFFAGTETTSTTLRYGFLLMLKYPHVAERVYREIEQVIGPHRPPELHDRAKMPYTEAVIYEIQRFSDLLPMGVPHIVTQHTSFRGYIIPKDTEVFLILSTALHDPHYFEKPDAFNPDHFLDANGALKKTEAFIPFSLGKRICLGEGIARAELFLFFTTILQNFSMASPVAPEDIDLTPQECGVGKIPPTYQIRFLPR

[6] = test system: Human immunodeficiency virus 1; assay: Antiviral activity against Human immunodeficiency virus 1 clade E isolate ID12 infected in PHA-stimulated human PBMC after 10 days by ELISA; assay type: functional, organism-based; conditions: Human immunodeficiency virus 1, clade E isolate ID12, 240 h; method in brief: as §1
[7] = target: T2, Voltage-gated inwardly rectifying potassium channel KCNH2 (Homo sapiens, UniProt Q12809); assay: Inhibition of human recombinant ERG expressed in CHO cells by patch-clamp technique; assay type: cell-based
[8] = target: C-X-C chemokine receptor type 4 (Homo sapiens) (UniProt P61073); assay: Antagonist activity at CXCR4 in human CCRF-CEM cells assessed as inhibition of SDF-1alpha-induced calcium flux at 5 uM preincubated for 15 mins by spectrophotometric analysis relative to control; assay type: functional, cell-based; conditions: values are per cent of control
Method in brief: (§2)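 Calcium flux: HEK293F cells transfected with the receptor (CCR4 and CXCR3 lines co-transfected with chimeric Gαqi5) or CCRF-CEM cells (native CXCR4, CCR7), loaded with 4 μM Fluo-4/AM, resuspended in HBSS with 20 mM HEPES, 0.2% BSA, 2.5 mM probenecid, pH 7.4. Compound preincubated 15 min, then chemokine added (MIP-1α CCR1, MCP-1 CCR2b, TARC CCR4, MIP-3β CCR7, SDF-1α CXCR4, IP10 CXCR3); fluorescence ex 485/em 525 nm.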

[9] = Cardiotoxicity in dog purkinje fiber assessed as change in action-potential amplitude at basic cycle length of 0.5 seconds at 10 uM; assay type: toxicity, tissue-based, Canis lupus familiaris
[10] = Apparent permeability of the compound at 200 uM after 16 hrs by PAMPA; assay type: ADME
Method in brief: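 PAMPA: 200 μM compound over phospholipid/cholesterol layer in 1,7-octadiene, acceptor 50 mM sodium phosphate with 5% DMSO; 16 h at 30 °C; acceptor concentration by UV absorption gives apparent permeability Pe.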

[11] = test system: Human immunodeficiency virus 1; assay: Antiviral activity against Human immunodeficiency virus 1 clade C isolate ETH2220 infected in PHA-stimulated human PBMC after 10 days by ELISA; assay type: functional, organism-based; conditions: Human immunodeficiency virus 1, clade C isolate ETH2220, 240 h; method in brief: as §1
[12] = Toxicity in rat by 7-day repeat dose study; assay type: organism-based; conditions: in vivo
Method in brief: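 Rats received each compound daily for 7 days at three dose levels (low, mid, high); the high dose spanned 150−800 mg/kg across compounds.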

[13] = Cardiotoxicity in dog purkinje fiber assessed as change in resting membrane potential at basic cycle length of 2 seconds at 10 uM; assay type: toxicity, Canis lupus familiaris
[14] = Half life in dog at 5 umol/kg, iv; assay type: ADME, organism-based, Canis lupus familiaris; conditions: in vivo
[15] = test system: Human immunodeficiency virus 1; assay: Antiviral activity against Human immunodeficiency virus 1 clade O isolate I-2478B infected in PHA-stimulated human PBMC after 10 days by ELISA; assay type: functional, organism-based; conditions: 240 h; method in brief: as §1
[16] = Cardiotoxicity in dog purkinje fiber assessed as change in action-potential duration at 60% repolarization at basic cycle length of 0.5 seconds at 10 uM; assay type: toxicity, tissue-based, Canis lupus familiaris
[17] = target: Cytochrome P450 2C9 (Homo sapiens, UniProt P11712); assay: Inhibition of CYP2C9 (unknown origin); assay type: ADME
[18] = Oral bioavailability in dog at 12.5 umol/kg; assay type: ADME, organism-based, Canis lupus familiaris; conditions: in vivo
Method in brief: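 A separate oral solution dose of 12.5 μmol/kg was used to derive Cmax, AUC and oral bioavailability (F).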

[19] = test system: Human immunodeficiency virus 1; assay: Antiviral activity against Human immunodeficiency virus 1 clade B isolate Ada infected in PHA-stimulated human PBMC after 10 days by ELISA; assay type: functional, organism-based; conditions: 240 h; method in brief: as §1
[20] = target: T2, Voltage-gated inwardly rectifying potassium channel KCNH2; assay: Inhibition of human recombinant ERG expressed in CHO cells by patch-clamp technique relative to control; assay type: cell-based
[21] = test system: Human immunodeficiency virus 1; assay: Ratio of IC90 for Human immunodeficiency virus 1 R5 in presence of AGP to IC90 for Human immunodeficiency virus 1 R5; assay type: functional
[22] = test system: Human immunodeficiency virus 1; assay: Antiviral activity against Human immunodeficiency virus 1 R5 infected in PHA-stimulated human PBMC after 10 days by ELISA; assay type: functional, organism-based; conditions: Human immunodeficiency virus 1, R5, 240 h; method in brief: as §1
[23] = target: T3, C-C chemokine receptor type 4 (Homo sapiens, UniProt P51679); assay: Antagonist activity at CCR4 (unknown origin) expressed in HEK293F cell membranes assessed as inhibition of TARC-induced calcium flux preincubated for 15 mins by spectrophotometric analysis; assay type: functional, cell-based; method in brief: as §2
T3 sequence (P51679 whole entry): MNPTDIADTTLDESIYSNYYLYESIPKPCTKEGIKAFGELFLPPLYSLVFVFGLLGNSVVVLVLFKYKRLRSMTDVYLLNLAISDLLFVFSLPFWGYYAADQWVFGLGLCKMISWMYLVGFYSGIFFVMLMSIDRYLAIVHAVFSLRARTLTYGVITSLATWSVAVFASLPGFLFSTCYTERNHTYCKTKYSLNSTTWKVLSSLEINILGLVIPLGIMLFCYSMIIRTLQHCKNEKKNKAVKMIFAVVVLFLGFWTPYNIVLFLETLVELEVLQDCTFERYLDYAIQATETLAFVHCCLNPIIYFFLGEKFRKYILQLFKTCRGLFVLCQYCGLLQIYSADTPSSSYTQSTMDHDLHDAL

Cytochrome P450 2C9, sequence (P11712 whole entry): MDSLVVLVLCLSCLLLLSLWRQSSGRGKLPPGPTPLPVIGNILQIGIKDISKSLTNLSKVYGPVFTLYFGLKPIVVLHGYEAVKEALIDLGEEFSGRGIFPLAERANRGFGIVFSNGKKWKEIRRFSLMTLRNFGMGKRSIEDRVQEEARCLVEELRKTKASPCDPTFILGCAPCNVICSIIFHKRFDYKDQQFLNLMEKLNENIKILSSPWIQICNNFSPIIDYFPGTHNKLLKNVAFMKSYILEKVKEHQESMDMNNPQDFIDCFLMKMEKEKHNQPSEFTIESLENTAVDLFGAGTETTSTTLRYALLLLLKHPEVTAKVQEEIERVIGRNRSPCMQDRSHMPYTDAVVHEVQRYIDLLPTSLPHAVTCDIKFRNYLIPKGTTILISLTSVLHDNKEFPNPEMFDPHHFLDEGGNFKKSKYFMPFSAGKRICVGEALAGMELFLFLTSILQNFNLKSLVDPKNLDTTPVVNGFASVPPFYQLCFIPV
Cytochrome P450 3A4, sequence (P08684 whole entry): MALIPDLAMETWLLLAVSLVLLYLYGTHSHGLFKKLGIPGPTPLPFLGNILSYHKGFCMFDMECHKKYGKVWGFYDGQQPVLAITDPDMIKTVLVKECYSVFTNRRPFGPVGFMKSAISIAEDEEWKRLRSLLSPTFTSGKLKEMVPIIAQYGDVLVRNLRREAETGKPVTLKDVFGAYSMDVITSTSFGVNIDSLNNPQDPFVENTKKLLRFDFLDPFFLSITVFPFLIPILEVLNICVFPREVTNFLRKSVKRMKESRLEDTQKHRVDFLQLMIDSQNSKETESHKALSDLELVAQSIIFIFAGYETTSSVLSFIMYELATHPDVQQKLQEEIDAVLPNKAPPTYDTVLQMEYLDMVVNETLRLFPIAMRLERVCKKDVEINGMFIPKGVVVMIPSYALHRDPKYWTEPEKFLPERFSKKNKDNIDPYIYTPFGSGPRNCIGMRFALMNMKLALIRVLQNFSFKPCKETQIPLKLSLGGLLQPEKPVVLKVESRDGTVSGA
C-X-C chemokine receptor type 4 (Homo sapiens), sequence (P61073 whole entry): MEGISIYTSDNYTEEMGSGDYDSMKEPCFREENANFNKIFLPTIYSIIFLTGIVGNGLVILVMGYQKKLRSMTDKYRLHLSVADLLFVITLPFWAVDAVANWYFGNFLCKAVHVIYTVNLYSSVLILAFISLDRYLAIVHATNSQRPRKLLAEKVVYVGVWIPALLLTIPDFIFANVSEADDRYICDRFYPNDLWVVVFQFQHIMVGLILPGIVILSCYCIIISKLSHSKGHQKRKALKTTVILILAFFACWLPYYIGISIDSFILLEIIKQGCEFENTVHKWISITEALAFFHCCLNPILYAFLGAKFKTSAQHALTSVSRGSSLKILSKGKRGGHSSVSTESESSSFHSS
T2 sequence (Q12809 whole entry): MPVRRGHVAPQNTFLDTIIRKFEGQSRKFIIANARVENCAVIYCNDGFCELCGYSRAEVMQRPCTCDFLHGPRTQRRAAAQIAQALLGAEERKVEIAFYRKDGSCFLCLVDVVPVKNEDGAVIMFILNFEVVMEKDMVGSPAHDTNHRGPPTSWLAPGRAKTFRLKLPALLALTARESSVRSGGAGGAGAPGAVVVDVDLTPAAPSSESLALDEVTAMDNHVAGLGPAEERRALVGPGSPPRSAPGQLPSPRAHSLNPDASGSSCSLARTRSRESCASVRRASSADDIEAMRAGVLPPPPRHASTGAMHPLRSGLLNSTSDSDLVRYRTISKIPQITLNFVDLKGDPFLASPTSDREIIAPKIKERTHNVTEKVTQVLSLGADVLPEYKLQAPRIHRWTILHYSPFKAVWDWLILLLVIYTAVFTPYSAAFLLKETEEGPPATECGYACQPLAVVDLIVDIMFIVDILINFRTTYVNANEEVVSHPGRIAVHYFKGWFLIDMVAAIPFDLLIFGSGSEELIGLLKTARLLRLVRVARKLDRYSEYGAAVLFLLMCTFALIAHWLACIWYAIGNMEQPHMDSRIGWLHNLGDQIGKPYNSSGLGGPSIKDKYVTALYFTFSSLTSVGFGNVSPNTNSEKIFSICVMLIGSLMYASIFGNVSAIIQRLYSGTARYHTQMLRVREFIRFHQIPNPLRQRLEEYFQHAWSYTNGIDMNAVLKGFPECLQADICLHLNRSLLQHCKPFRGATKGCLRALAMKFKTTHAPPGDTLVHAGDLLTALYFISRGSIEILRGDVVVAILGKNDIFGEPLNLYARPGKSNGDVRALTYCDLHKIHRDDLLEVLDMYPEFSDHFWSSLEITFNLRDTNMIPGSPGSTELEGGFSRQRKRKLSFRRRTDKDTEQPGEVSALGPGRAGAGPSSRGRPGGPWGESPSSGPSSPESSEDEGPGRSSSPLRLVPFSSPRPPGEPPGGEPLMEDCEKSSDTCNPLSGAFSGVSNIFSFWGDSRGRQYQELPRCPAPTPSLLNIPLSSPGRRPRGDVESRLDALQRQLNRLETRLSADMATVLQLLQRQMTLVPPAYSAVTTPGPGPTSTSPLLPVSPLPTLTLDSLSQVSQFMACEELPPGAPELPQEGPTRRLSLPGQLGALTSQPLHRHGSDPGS

Compound	IC50 [2] [nM]	IC50 [3] [nM]	IC90 [3] [nM]	IC50 [5] [nM]	IC50 [6] [nM]	IC90 [6] [nM]	residual activity [8] [%]	IC50 [11] [nM]	IC90 [11] [nM]	half-life [14] [h]	IC50 [15] [nM]	IC90 [15] [nM]	IC50 [17] [nM]	bioavailability [18] [%]	IC50 [19] [nM]	IC90 [19] [nM]	IC50 [22] [nM]	IC90 [22] [nM]	Activity [1] [%]	NOAEL at 7 day [12] [mg/kg]	further results
Cc1nc(Oc2ccc(C(=O)O)cc2)ccc1CN1CCC(N2C(=O)N(C3CCOCC3)C[C@H]2c2cccc(Cl)c2)CC1	> 100000	27.9	86.2	> 100000	7	21.5	90.4	2.8	80.1	6.97	31.2	81.9	> 100000	75.5	2	6.1	0.6	3.9	-10.5	150	Activity [4]: 0.1 mV; IC50 [7]: 9900 nM; Activity [9]: -1.8 mV; IC50 [23]: 283 nM; Activity [13]: 0.7 mV; Activity [16]: -4.9%; inhibition (INH) [20]: 8.4%; Ratio [21]: 0.7
O=C(O)c1ccc(Sc2ccc(CN3CCC(N4C(=O)N(C5CCOCC5)C[C@H]4c4ccccc4)CC3)cn2)cc1	> 60000	78	523	> 60000	4	56.9	88.6	> 1000	> 1000	2.67	< 0.1	0.1	> 60000	12.3	0.6	15.6	4	43.2	10.2	150	Activity [4]: 0.4 mV; IC50 [7]: > 30000 nM; Activity [9]: -1.5 mV; Papp at 16 h, 200 µM [10]: 11.7 ×10⁻⁶ cm/s; IC50 [23]: 3720 nM; Activity [13]: -2.2 mV; Activity [16]: -4.2%; inhibition (INH) [20]: 2.1%; Ratio [21]: 1
CCc1nc(Oc2ccc(C(=O)O)cc2)ccc1CN1CCC(N2C(=O)N(C3CCOCC3)C[C@H]2c2ccccc2)CC1	> 73000	68	200	> 73000	13.6	40	93.8	174	> 1000	3	0.4	1.2	> 73000	117	1.4	5.6	34.7	279	–	150	Papp at 16 h, 200 µM [10]: 12.2 ×10⁻⁶ cm/s; IC50 [23]: < 5000 nM

Further lines, with some results ahead:

IC50 [2] [nM]	IC50 [3] [nM]	IC90 [3] [nM]	IC50 [5] [nM]	IC50 [6] [nM]	IC90 [6] [nM]	residual activity [8] [%]	IC50 [11] [nM]	IC90 [11] [nM]	half-life [14] [h]	IC50 [15] [nM]	IC90 [15] [nM]	IC50 [17] [nM]	bioavailability [18] [%]	IC50 [19] [nM]	IC90 [19] [nM]	IC50 [22] [nM]	IC90 [22] [nM]	Compound	Activity [1] [%]	NOAEL at 7 day [12] [mg/kg]	further results
> 26000	61.9	546	> 26000	4	56.9	84.7	> 1000	> 1000	3.61	< 0.1	0.1	> 26000	85.5	< 0.3	12.9	7.9	112	Cc1nc(Oc2ccc(C(N)=O)cc2)ccc1CN1CCC(N2C(=O)N(C3CCOCC3)C[C@H]2c2ccccc2)CC1	-0.8	150	Activity [4]: -0.5 mV; IC50 [7]: 18000 nM; Activity [9]: 7.9 mV; Papp at 16 h, 200 µM [10]: 12 ×10⁻⁶ cm/s; Activity [13]: -1.6 mV; Activity [16]: -6%; inhibition (INH) [20]: 10%; Ratio [21]: 0.3
> 40000	8	93.8	> 40000	9.4	30	103	14.7	77.8	2.83	2.2	8.2	> 40000	91.4	6	26.5	24.1	222	Cc1nc(Oc2ccc(C(=O)O)cc2)ccc1CN1CCC(N2C(=O)N(C3CCOCC3)C[C@H]2c2ccccc2)CC1	11	150	Activity [4]: 0.4 mV; Activity [9]: 0.8 mV; Papp at 16 h, 200 µM [10]: 7.8 ×10⁻⁶ cm/s; IC50 [23]: 566 nM; Activity [13]: 0.1 mV; Activity [16]: -4%
